# Screening results: PubChem, several laboratories
# Compounds with a hit are over-represented: about 3.7% of the library has one in this group of screens.
# Cl transport mod: modulates chloride dependent transport by human KCC2; Q9H2X9; KCC2 cells, thallium flux FluoZin-2 fluorescence; B-score of Tl+ flux slope (higher = more flux/activation; lower = inhibition) at 10 µM; actives 2.2% (n = 190,000); AID 1456;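 active = thallium flux slope and its plate-corrected score both differing from the plate sample mean at a set confidence after two filtering rounds, in either direction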;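 also: slope of fluorescence scaled to starting intensity during 10 to 20 s after thallium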
# NPY-Y1 antag: antagonists of human neuropeptide Y receptor Y1; inhibition, % at 3.6 µM; HEK293-CNG Y1 cells, membrane potential fluorescence; NPY at EC95, then isoproterenol; AID 1040; actives 1% (n = 200,000);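 active = inhibition above the campaign mean inhibition of all tested compounds plus 3 SD, cut at about 20% in these data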;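 also: 0% = DMSO wells given NPY plus isoproterenol and 100% = isoproterenol alone without NPY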
# Target sequence (P25929 whole entry, looked up): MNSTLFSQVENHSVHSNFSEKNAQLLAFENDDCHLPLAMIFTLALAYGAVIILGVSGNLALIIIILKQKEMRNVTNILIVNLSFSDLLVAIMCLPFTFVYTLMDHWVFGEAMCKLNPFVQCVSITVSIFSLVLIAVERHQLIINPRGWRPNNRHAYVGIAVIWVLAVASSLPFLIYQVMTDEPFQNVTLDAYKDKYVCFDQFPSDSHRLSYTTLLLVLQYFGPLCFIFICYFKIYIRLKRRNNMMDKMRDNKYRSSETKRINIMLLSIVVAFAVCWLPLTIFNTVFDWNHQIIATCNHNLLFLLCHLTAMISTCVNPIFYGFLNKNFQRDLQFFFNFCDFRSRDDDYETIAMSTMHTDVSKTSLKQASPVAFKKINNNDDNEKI
#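 material = HEK293 cells with Y1 receptor plus CNG channel | also added = NPY 25 nM then isoproterenol 1 µM plus Ro 20-1724 25 µM | schedule = dye 3 h, compound 60 min room temperature, stimulation 45 min | measured by = membrane potential fluorescence | benchmarks = high control isoproterenol alone, low control NPY with isoproterenol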
# NPY1 pot ag: human NPY-Y1 potentiation or agonism, primary screen | NPY-Y1 expressing cells, potentiator/agonist activation | activation, % at 3.6 µM | actives 0.37% (n = 220,000) | AID 1304; in the data active = activation above about 33%, passing the limit was not always enough;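 also: cells stimulated with NPY at EC10 then isoproterenol at EC100; 0% = low agonist plus stimulus and 100% = saturating agonist plus stimulus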
# NPY2 pot ag: potentiators or agonists of human neuropeptide Y receptor Y2 | P49146 | activation, % at 3.6 µM | cells expressing NPY-Y2, potentiator/agonist read-out | actives 0.45% (n = 220,000); in the data active = activation above about 27%;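 also: cells stimulated with NPY near EC25 plus isoproterenol at EC100; 0% = vehicle plus submaximal agonist and 100% = vehicle plus saturating agonist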
# Target sequence (P49146 whole entry, looked up): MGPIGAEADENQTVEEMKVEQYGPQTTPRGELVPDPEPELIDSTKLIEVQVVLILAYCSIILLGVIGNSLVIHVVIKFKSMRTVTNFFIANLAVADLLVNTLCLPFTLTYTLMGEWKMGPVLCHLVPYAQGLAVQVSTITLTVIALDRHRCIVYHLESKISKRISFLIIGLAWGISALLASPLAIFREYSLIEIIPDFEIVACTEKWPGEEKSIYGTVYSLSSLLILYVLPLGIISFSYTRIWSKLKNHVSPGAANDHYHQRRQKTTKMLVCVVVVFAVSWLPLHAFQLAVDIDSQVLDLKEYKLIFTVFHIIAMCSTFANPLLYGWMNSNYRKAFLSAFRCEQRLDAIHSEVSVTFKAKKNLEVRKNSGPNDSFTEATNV
# Furin inh: inhibitors of human furin. actives 0.061% (n = 220,000). purified furin, fluorogenic substrate cleavage. P09958. inhibition, % at 20 µM or 30 µM. AID 463115; in the data active = inhibition above about 25%
# NPY-Y2 antag: blocks the human neuropeptide Y Y2 receptor. inhibition, % at 2.7 µM. actives 0.99% (n = 140,000). NPY-Y2 expressing cells, antagonist mode. P49146. AID 793; in the data active = inhibition above about 17%;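 also: 0% = vehicle with agonist challenge and 100% = reference antagonist with challenge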
# KCC2 sec1: confirmation of human KCC2 transport modulators | shares compounds with Cl transport mod | HEK293-KCC2, thallium flux, FluoZin2 fluorescence; hits give high values | normalised thallium flux (F/F0 slope) at 10 µM | actives 15% (n = 3,700);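 active = thallium flux slope above the same plate's solvent-only control mean plus 3 SD; inconclusive = the two replicate wells disagree; inactive = no significant difference from solvent-only control wells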
# KCC2 bumet counter: thallium flux persisting under bumetanide in KCC2 cells, counter-screen secondary assay; shares compounds with Cl transport mod; HEK293-KCC2 + bumetanide/ouabain, thallium flux FluoZin2; hits give high values; normalized thallium flux at 10 µM; actives 49% (n = 3,700);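 active = thallium entry rate above the same plate's blocked-transporter control wells by more than 3 SD; inconclusive = the two repeat wells disagree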;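 also: raw slope of fluorescence over initial fluorescence between 10 and 20 s after thallium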
# KCC2 sec2: confirmation of human KCC2 transport modulators; actives 23% (n = 3,700); normalized thallium flux at 10 µM; shares compounds with Cl transport mod; HEK293-KCC2, thallium flux FluoZin2 fluorescence; actives lie on both sides; F/F0 rise rate, 10–20 s post-thallium;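 active = thallium flux slope more than 3 SD above or below the plate's solvent-only control mean, mostly below; inconclusive = the two repeat wells disagreed; inactive = no significant shift from solvent-only controls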;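 also: raw slope with 0.1% DMSO as baseline and bumetanide as block control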
# HEK293 Tl flux: counter-screen for KCC2 modulators: effect in parental HEK293 cells; thallium flux rate (normalised fluorescence) at 10 µM; thallium flux FluoZin2, ouabain; baseline-ratio fluorescence slope, 10–20 s after thallium; AID 1716; shares compounds with Cl transport mod; actives 46% (n = 3,700);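 active = thallium flux rate significantly above the same plate's solvent-only control wells, beyond their mean plus 3 SD; inconclusive = the two replicate wells gave conflicting results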
# KCC2 ouabain: confirmation of human KCC2 modulators with ouabain | shares compounds with Cl transport mod | HEK293-KCC2, thallium flux FluoZin2 fluorescence; bidirectional: low = inhibitor, high = activator | raw Tl+ flux slope (below DMSO = inhibition, above = activation) at 10 µM | actives 48% (n = 3,700) | AID 1717;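 active = thallium flux slope beyond 3 SD from same-plate DMSO control mean in most replicates, usually higher, sometimes lower; inconclusive = repeat tests gave conflicting results; inactive = no significant difference from controls in most replicates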;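 also: slope of initial-normalized fluorescence between seconds 10 and 20 after thallium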
# HEK counter2: counter-screen for KCC2 modulators: effect in parental HEK293 cells | shares compounds with Cl transport mod | thallium flux FluoZin-2 fluorescence slope | thallium flux slope at 10 µM | actives 33% (n = 3,700);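 active = thallium flux slope above the same plate's solvent-control mean plus 3 SD in both duplicate wells; inconclusive = duplicate wells that disagreed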;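 also: run without ouabain in cells lacking the KCC2 cotransporter; slope of fluorescence scaled to its starting value between 10 and 20 s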
# * hit, by the source's call; ? = inconclusive; nt = not tested or not shown.
SMILES,Cl transport mod,NPY-Y1 antag,NPY1 pot ag,NPY2 pot ag,Furin inh,NPY-Y2 antag,KCC2 sec1,KCC2 bumet counter,KCC2 sec2,HEK293 Tl flux,KCC2 ouabain,HEK counter2
CC(C)c1ccc2[nH]c(O)c(N=NC(=O)c3cccc(S(=O)(=O)Nc4ccccc4Cl)c3)c2c1,0.14,4,-11,4,-9,7,nt,nt,nt,nt,nt,nt
Cc1ccc(C2(C(F)(F)F)NC(=O)N3CCCN=C3S2)cc1 (stereo unspecified),3.9*,-5,-4,-1,-9,1,0.0053,0.0039,0.031,0.0071,0.018,0.0095
O=[N+]([O-])c1ccc(-c2cn(-c3ccccc3F)c(=S)[nH]2)cc1,5.8*,3,1,3,-7,nt,0.0093,0.012*,0.031,0.0089*,?,0.011*
CCSc1nnc(-c2cc(Br)ccc2N=Cc2c(C)[nH]n(-c3ccccc3)c2=O)c(=O)[nH]1,4.6*,-2,6,-3,-13,nt,0.0067,0.014*,0.028,0.013*,0.02,0.012*
COC(=O)c1ccsc1NC(=O)CN1CCN(Cc2ccc3c(c2)OCO3)CC1,nt,8,-3,-17,-10,8,nt,nt,nt,nt,nt,nt
CN(C)c1ccc2c3c(ccc(N(C)C)c13)C(=O)OC2,-0.55,nt,19,0,-15,nt,nt,nt,nt,nt,nt,nt
CN(Cc1cnccn1)Cc1nc(Cc2cccc(F)c2)no1,nt,-2,18,-1,-20,nt,nt,nt,nt,nt,nt,nt
C=CCc1ccccc1OCCCCN1CCCC1,0.33,8,-8,17,-22,6,nt,nt,nt,nt,nt,nt
CC1=C(C(=O)OCc2ccccc2)C(c2ccco2)C2=C(CC(C)(C)CC2=O)N1 (stereo unspecified),-4.3*,-3,-6,-6,-24,-2,?,0.0052,0.029,0.0062,0.05*,?
CN1CCN(C(=S)NC(=O)/C=C/c2ccccc2)CC1,-0.82,-2,8,-15,0,1,nt,nt,nt,nt,nt,nt
CCn1c2ccc(C)cc2c2nnc(NN)nc21,-6.9*,3,-8,-5,-4,-1,0.01,?,0.034,0.0075,0.023,0.011
O=C(CSc1nc2cc(Cl)ccc2s1)c1ccco1,13*,4,15,9,-7,3,0.025*,0.036*,0.043*,0.03*,0.036*,0.033*
O=C(O)/C(=C\c1ccc(Br)cc1)c1ccc(S(=O)(=O)N2CCCCC2)s1,-6.9*,11,-4,3,4,7,0.0076,0.0068,0.033,0.0041,0.012*,0.011
Cc1ccc2nc(N/C(=N/S(=O)(=O)c3cccs3)c3ccccc3Cl)sc2c1,6.4*,1,14,13,-19,nt,0.0073,0.023*,0.032,0.022*,?,0.017*
CC(C)(C)NC(=O)C(c1cccs1)N(CC1CCCO1)C(=O)c1ccc(-c2ccccc2)[nH]1 (stereo unspecified),-6.6*,-10,-6,-3,-28,2,0.0088,0.0066,0.022*,0.0055,0.01*,0.0091
Cc1ccc(C(=O)NCCCNc2ccc(C(F)(F)F)cc2[N+](=O)[O-])cc1,0.098,5,-6,-1,-9,13,nt,nt,nt,nt,nt,nt
Cc1ccccc1OCc1n[nH]c(=S)n1Cc1ccccc1,6.1*,-5,19,1,-18,2,0.0075,0.029*,0.041*,0.024*,0.03*,0.031*
CCOC(=O)C(C)Sc1cc(CS(=O)(=O)c2ccccc2)nc(-c2ccccc2)n1 (stereo unspecified),-0.47,14,-30,-16,-7,13,nt,nt,nt,nt,nt,nt
CC(C)(C)NC(=O)C(c1ccncc1)N(C(=O)c1csnn1)c1cccc2ccccc12 (stereo unspecified),-0.076,-1,-8,-7,-8,nt,nt,nt,nt,nt,nt,nt
O=C1S/C(=C\c2ccc(O)c([N+](=O)[O-])c2)C(=O)N1Cc1cccc([N+](=O)[O-])c1,nt,-7,11,-3,-21,nt,nt,nt,nt,nt,nt,nt
CN1CCN(C(=S)NC(=O)c2ccc(Br)cc2)CC1,12*,nt,3,-1,-14,nt,?,0.016*,0.032,0.012*,0.026*,0.012
CCOC(=O)c1c(N)sc2c(OCC)c(Br)ccc12,-0.2,7,-23,-9,-17,8,nt,nt,nt,nt,nt,nt
CCCCc1nnc(NC(=O)C(C)Sc2nc(O)c(Cc3ccccc3)c(=O)[nH]2)s1 (stereo unspecified),-0.94,-2,0,-7,-18,nt,nt,nt,nt,nt,nt,nt
Cc1cccc(NC(=O)NCC(c2cccnc2)N2CCOCC2)c1 (stereo unspecified),nt,-1,-10,-11,-21,3,0.012,0.0068,0.035,0.0081,0.022,0.011
CCOC(=O)C1CCN(c2nc(-c3ccccc3)nc3c2oc2ccccc23)CC1,nt,5,-14,-6,-11,5,nt,nt,nt,nt,nt,nt
SMILES,Cl transport mod,NPY-Y1 antag,NPY1 pot ag,NPY2 pot ag,Furin inh,NPY-Y2 antag,KCC2 sec1,KCC2 bumet counter,KCC2 sec2,HEK293 Tl flux,KCC2 ouabain,HEK counter2
O=c1[nH]c(SCc2ccccc2)nc2[nH]ncc12,-1.5,6,-4,-17,-26,nt,nt,nt,nt,nt,nt,nt
C(=N\Nc1nc(-c2ccccc2)cs1)/c1ccco1,-4.3*,-7,8,1,2,-1,0.009,0.0053,?,0.0086,0.015*,0.012
O=C(Cn1cnc2ccccc2c1=O)Nc1nnc(SCc2ccccc2)s1,nt,9,-16,8,-18,10,0.0089,0.0067,0.029,0.009*,0.021,?
O=C(c1ccc(Cl)c([N+](=O)[O-])c1)N1CCN(Cc2ccc3c(c2)OCO3)CC1,-0.39,1,-2,8,-29,nt,nt,nt,nt,nt,nt,nt
COC(=O)c1[nH]c2ccc(F)cc2c1NS(=O)(=O)c1ccc(F)c(C)c1,-0.97,3,-23,14,-12,-2,nt,nt,nt,nt,nt,nt
CC(C)(C)NC(=S)N/N=C/c1c(Cl)cccc1Cl,7.8*,nt,-25,-46,-4,nt,0.0075,0.0094*,0.03,0.012*,0.022,0.013*
C=C1c2ccccc2NC(=S)N1Cc1ccc2c(c1)OCO2,9.9*,2,-17,-11,-7,nt,0.0069,0.02*,0.032,0.021*,0.034*,0.017*
CC12CC3(C)CC(C)(C1)CC(C(=O)NC(=S)N1CCCC1)(C2)C3,7.9*,8,-1,4,-18,nt,0.0068,0.0095*,0.027,0.01*,?,?
COc1cccc(-c2cc(C(=O)Nc3ccc4c(c3)OCCO4)c3ccccc3n2)c1,-0.12,3,-11,-5,-17,4,nt,nt,nt,nt,nt,nt
